The source made the active and inactive calls. No cut-off for these calls is given here.
Experiments:
[1] = target: T1, Melatonin receptor type 1B (Homo sapiens, UniProt P49286); assay: Agonist activity at human MT2 receptor expressed in HEK293 cells after 24 hrs by Fluo-8 dye-based calcium assay; type: functional, cell-based
T1 sequence (P49286 whole entry): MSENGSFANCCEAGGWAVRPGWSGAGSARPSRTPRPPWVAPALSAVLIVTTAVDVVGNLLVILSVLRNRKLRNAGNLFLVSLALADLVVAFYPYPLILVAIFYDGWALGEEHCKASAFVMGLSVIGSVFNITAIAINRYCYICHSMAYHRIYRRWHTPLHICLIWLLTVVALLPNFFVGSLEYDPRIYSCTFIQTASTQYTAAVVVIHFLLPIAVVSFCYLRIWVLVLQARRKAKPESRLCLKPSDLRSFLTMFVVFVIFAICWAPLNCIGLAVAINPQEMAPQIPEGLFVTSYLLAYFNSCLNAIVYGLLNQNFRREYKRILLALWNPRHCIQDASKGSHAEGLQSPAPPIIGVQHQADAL
Procedure, shortened: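 Fluo-8 calcium flux in HEK293 cells stably expressing human MT1 or MT2, grown in DMEM + 10% FBS at 37 °C, seeded 4×10^4/well and incubated 24 h. Compounds in DMSO/HBSS at several concentrations; fluorescence read at room temperature (ex 485, em 525 nm). Triplicate wells, three independent experiments; EC50 by nonlinear regression.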

Mus musculus [2] = assay: Antidepressant activity in po dosed Kunming mouse assessed as decrease in immobility duration by forced swim test; type: functional, organism-based
Procedure, shortened: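 Male Kunming mice (18–20 g) given 10, 20 or 40 mg/kg orally; fluoxetine and agomelatine 20 mg/kg as references. Each mouse swam 6 min in a cylinder (25 × 15 cm) holding 10 cm of water at 25 ± 1 °C. Immobility over the last 4 min was scored by video tracking; n = 10, mean ± SEM versus vehicle.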

Mus musculus [3] = assay: Increase in ratio of 5-hydroxyindole-3-acetic acid to 5-hydroxytryptamine level in Kunming mouse hypothalamus at 40 mg/kg, po treated for 7 days by HPLC-ECD analysis; type: functional, organism-based
Procedure, shortened: (§1)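 Male Kunming mice (18–20 g) given vehicle or 40 mg/kg for 7 days, then killed by cervical dislocation. Frontal cortex, hippocampus, striatum, hypothalamus and thalamus dissected on ice, homogenized in ice-cold 0.2 M perchloric acid with 0.1 mM EDTA, centrifuged 15,000 rpm, 20 min, 4 °C. Supernatant analysed by HPLC-ECD at +0.50 V; phosphate/octanesulfonate mobile phase pH 3.0 with 12% methanol. Levels in ng/g, mean ± SEM.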

Mus musculus [4] = assay: Decrease in dopamine level in Kunming mouse hypothalamus at 40 mg/kg, po treated for 7 days by HPLC-ECD analysis; type: functional, organism-based
Procedure, shortened: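 Male Kunming mice received vehicle or 40 mg/kg for 7 days, then were killed by cervical dislocation and the brain regions dissected on ice. Tissue was homogenized in ice-cold 0.2 M perchloric acid with 0.1 mM EDTA and centrifuged at 15,000 rpm, 20 min, 4 °C. Supernatant was analyzed by HPLC-ECD (+0.50 V; phosphate/octanesulfonate mobile phase, pH 3.0). Results in ng/g, mean ± SEM.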

Mus musculus [5] = assay: Increase in 4-hydroxy-3-methoxyphenylacetic acid level in Kunming mouse thalamus at 40 mg/kg, po treated for 7 days by HPLC-ECD analysis; type: functional, organism-based; procedure, shortened: as §1
Mus musculus [6] = assay: Increase in ratio of 3,4-dihydroxyphenylacetic acid and 4-hydroxy-3-methoxyphenylacetic acid to dopamine level in Kunming mouse thalamus at 40 mg/kg, po treated for 7 days by HPLC-ECD analysis; type: functional, organism-based; procedure, shortened: as §1
Rattus norvegicus = assay: Toxicity in Sprague-Dawley rat assessed as ulceration at 2000 mg/kg, po measured over 4 hrs; type: organism-based; conditions: in vivo
Procedure, shortened: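 Acute oral toxicity run per OECD 425 in adult SD rats (180–220 g). Six animals per group: vehicle control (0.5% CMC-Na, oral), male rats and female rats each dosed orally at 2000 mg/kg. Animals were watched continuously for the first 4 h for behavior, breathing, cutaneous signs (irritation, ulceration, caustic injury, skin rashes), sensory nervous and gastrointestinal effects. Later checks were hourly for 24 h, then every 6 h for 48 h.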

[7] = Drug metabolism in Sprague-Dawley rat urine assessed as 5'-(1-hydroxyallyl)-5-propyl-2'-((2S,3R,4S,5S,6R)-3,4,5-trihydroxy-6-(hydroxymethyl)tetrahydro-2H-pyran-2-yloxy)biphenyl-2-yl hydrogen sulfate formation at 100 mg/kg, po by UPLC-IT-TOF-MS analysis; type: ADME, organism-based; conditions: in vivo
Procedure, shortened: (§2)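 Male/unspecified SD rats (n = 6) housed individually in metabolic cages, dosed orally at 100.0 mg/kg; controls given 0.5% CMC-Na orally. Plasma, urine and faeces collected. LC-IT-TOF-MS on C18 column at 30 °C, formic acid (0.05%) water/acetonitrile gradient 5–100% B over 18 min, 0.2 mL/min; positive and negative ion modes with automatic MS/MS.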

[8] = Drug metabolism in Sprague-Dawley rat plasma assessed as (2S,3R,4S,5S,6R)-2-(5'-allyl-2'-hydroxy-5-(1-hydroxyallyl)biphenyl-2-yloxy)-6-(hydroxymethyl)tetrahydro-2H-pyran-3,4,5-triol formation at 100 mg/kg, po by UPLC-IT-TOF-MS analysis; type: ADME, organism-based; conditions: in vivo
Procedure, shortened: (§3)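 Rats (n = 6) housed in metabolic cages received 100.0 mg/kg orally; controls received 0.5% CMC-Na. Plasma, urine and faeces were collected and analyzed by LC-IT-TOF-MS on a C18 column at 30 °C. Gradient 5–100% acetonitrile with 0.05% formic acid over 18 min at 0.2 mL/min; positive and negative ion MS/MS.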

[9] = Drug metabolism in Sprague-Dawley rat urine assessed as 5-allyl-5'-(1-hydroxyallyl)-2'-((2S,3R,4S,5S,6R)-3,4,5-trihydroxy-6-(hydroxymethyl)tetrahydro-2H-pyran-2-yloxy)biphenyl-2-yl hydrogen sulfate formation at 100 mg/kg, po by UPLC-IT-TOF-MS analysis; type: ADME, organism-based; conditions: in vivo; procedure, shortened: as §2
[10] = Drug metabolism in Sprague-Dawley rat plasma assessed as 1-(5'-allyl-2'-hydroxy-6-((2S,3R,4S,5S,6R)-3,4,5-trihydroxy-6-(hydroxymethyl)tetrahydro-2H-pyran-2-yloxy)biphenyl-3-yl)prop-2-en-1-one formation at 100 mg/kg, po by UPLC-IT-TOF-MS analysis; type: ADME, organism-based; conditions: in vivo; procedure, shortened: as §3
[11] = Drug metabolism in Sprague-Dawley rat feces assessed as 1-(5'-allyl-2'-hydroxy-6-((2S,3R,4S,5S,6R)-3,4,5-trihydroxy-6-(hydroxymethyl)tetrahydro-2H-pyran-2-yloxy)biphenyl-3-yl)prop-2-en-1-one formation at 100 mg/kg, po by UPLC-IT-TOF-MS analysis; type: ADME, organism-based; conditions: in vivo; procedure, shortened: as §3
[12] = Drug metabolism in Sprague-Dawley rat urine assessed as (2R,2'R,3S,3'S,4S,4'S,5R,5'R,6S,6'S)-6,6'-(5,5'-diallylbiphenyl-2,2'-diyl)bis(oxy)bis(2-(hydroxymethyl)tetrahydro-2H-pyran-3,4,5-triol) formation at 100 mg/kg, po by UPLC-IT-TOF-MS analysis; type: ADME, organism-based; conditions: in vivo; procedure, shortened: as §2
[13] = Drug metabolism in Sprague-Dawley rat feces assessed as 5,5'-bis(1-hydroxyallyl)biphenyl-2,2'-diol formation at 100 mg/kg, po by UPLC-IT-TOF-MS analysis; type: ADME, organism-based; conditions: in vivo; procedure, shortened: as §3
[14] = Drug level in Sprague-Dawley rat urine at 100 mg/kg, po by UPLC-IT-TOF-MS analysis; type: ADME, organism-based; conditions: in vivo; procedure, shortened: as §3

C=CCc1ccc(O)c(-c2cc(CC=C)ccc2O[C@@H]2O[C@H](CO)[C@@H](O)[C@H](O)[C@H]2O)c1
EC50 [1]: 383 µM
Activity (Mus musculus [2]): Dose-dependent effect
Activity (Mus musculus [3]): Active
Activity (Mus musculus [4]): Active
Activity (Mus musculus [5]): Active
Activity (Mus musculus [6]): Active
Activity (Rattus norvegicus): Non-Toxic
Drug metabolism [7]: Metabolite_Notdetected
Drug metabolism [8]: Metabolite_Notdetected
Drug metabolism [9]: Metabolite_Notdetected
Drug metabolism [10]: Metabolite_Notdetected
Drug metabolism [11]: Metabolite_Notdetected
Drug metabolism [12]: Metabolite_Detected
Drug metabolism [13]: Metabolite_Detected
Drug uptake [14]: Not Active

Source: ChEMBL document CHEMBL4270555, “Synthesis and biological evaluation of magnolol derivatives as melatonergic receptor agonists with potential use in depression” (Eur J Med Chem, 2018)
